In ChEMBL document CHEMBL3259761, “Myrotheciumones: bicyclic cytotoxic lactones isolated from an endophytic fungus of Ajuga decumbens” (Bioorg Med Chem Lett, 2014):
Active and inactive are the calls of the source. No cut-off for these calls is given here.

Assays:
HepG2 [1] = assay: Induction of apoptosis in human HepG2 cells assessed as cytochrome c release from mitochondria at 4 uM after 12 hrs by immunofluorescence analysis relative to control; assay type: functional, cell-based
In short: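 HepG2 cells were treated at 4 µM for 12 h, then assessed for cytochrome c release from mitochondria.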

SMMC-7721 [2] = assay: Cytotoxicity against human SMMC7721 cells after 48 hrs by MTT assay; assay type: functional, cell-based; details: SMMC-7721, 48 h
In short: (§1)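 Cell lines: HepG2, A549 and MCF-7 from ATCC; SMMC-7721 hepatocellular carcinoma and QSG-7701 and HL-7702 normal human hepatocyte lines from the Type Culture Collection of the Chinese Academy of Sciences, Shanghai. Each line was exposed to compound and growth inhibition was scored; IC50 values reported as mean ± deviation.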

HepG2 [3] = assay: Induction of apoptosis in human HepG2 cells assessed as caspase 3 activity at 4 uM at 12 hrs by Ac-DEVD-pNA-based colorimetric assay relative to control; assay type: functional
In short: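 HepG2 cells were treated at 4 µM for 0, 3, 6 and 12 h. Caspase-3 activity was measured colorimetrically as conversion of Ac-DEVD-pNA to p-nitroaniline, using a Biovision kit per the manufacturer's protocol. Activity was expressed as fold over control.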

[4] = Cytotoxicity against human HL7702 cells after 48 hrs by MTT assay; assay type: cell-based; details: L02, 48 h; in short: as §1
A549 [5] = assay: Cytotoxicity against human A549 cells after 48 hrs by MTT assay; assay type: functional, cell-based; details: A549, 48 h; in short: as §1
HepG2 [6] = assay: Induction of apoptosis in human HepG2 cells assessed as PARP cleavage after 8 hrs by Western blotting; assay type: functional, cell-based
In short: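 HepG2 cells were treated either at 5, 10 and 20 µM for 8 h, or at 4 µM for 0, 3, 6 or 12 h. PARP cleavage was then assessed.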

MCF7 [7] = assay: Cytotoxicity against human MCF7 cells after 48 hrs by MTT assay; assay type: functional, cell-based; details: MCF7, 48 h; in short: as §1
[8] = Cytotoxicity against human QSG7701 cells after 48 hrs by MTT assay; assay type: cell-based; details: QSG7701, 48 h; in short: as §1
HepG2 [9] = assay: Cytotoxicity against human HepG2 cells after 48 hrs by MTT assay; assay type: functional, cell-based; details: HepG2, 48 h; in short: as §1
SMMC-7721 [10] = assay: Cytotoxicity against human SMMC7721 cells at 100 uM after 48 hrs by MTT assay; assay type: functional, cell-based
HepG2 [11] = assay: Cytotoxicity against human HepG2 cells at 100 uM after 48 hrs by MTT assay; assay type: functional, cell-based
A549 [12] = assay: Cytotoxicity against human A549 cells at 100 uM after 48 hrs by MTT assay; assay type: functional, cell-based
MCF7 [13] = assay: Cytotoxicity against human MCF7 cells at 100 uM after 48 hrs by MTT assay; assay type: functional, cell-based

SMILES | Activity (HepG2 [1]) | IC50 (SMMC-7721 [2]) | fold change (FC) (HepG2 [3]) | IC50 [4] | IC50 (A549 [5]) | Activity (HepG2 [6]) | IC50 (MCF7 [7]) | IC50 [8] | IC50 (HepG2 [9]) | Activity (SMMC-7721 [10]) | Activity (HepG2 [11]) | Activity (A549 [12]) | Activity (MCF7 [13])
C[C@@H]1[C@@H]2CC(=O)O[C@@H]2C[C@]1(C)O | Active | 6.56 µM | 6 | 20.7 µM | 5.88 µM | Dose-dependent effect | 7.56 µM | 16.3 µM | 5.36 µM | – | – | – | –
C[C@@H]1[C@@H]2C(=O)O[C@@H]2C[C@]1(C)O | – | – | – | – | – | – | – | – | – | inactive | inactive | inactive | inactive
